In ChEMBL document CHEMBL4229494, “Novel tertiary sulfonamides as potent anti-cancer agents” (Bioorg Med Chem, 2018):
pEC50, pIC50: −log10 of the molar value. ≈ marks a conversion by molar mass, not a printed value.

Tests used:
MCF7 [1] = assay: Induction of apoptosis in human MCF7 cells after 24 hrs by caspase-Glo 3/7 reagent based luminescence assay; type: functional, cell-based; conditions: MCF7, 24 h
Summary of the method: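 MCF-7 cells were plated at 25,000/well (DMEM, 10% FBS) and grown 24 h, then treated at 1.6 nM–5 µM or with DMSO for 24 h. Caspase 3/7 activity was read by Caspase-Glo 3/7 luminescence. Triplicate signals relative to DMSO were analysed by nonlinear regression.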

[2] = Inhibition of Wnt3A-induced Wnt transcription (unknown origin) expressed in HEK293 cells coexpressing TK-driven Rluc after 20 to 22 hrs by super-top flash reporter gene assay; type: cell-based; conditions: Homo sapiens
Summary of the method: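 HEK-293 cells (DMEM, 10% FBS) were co-transfected with Super(8x)TOPflash, a Wnt3A expression vector and TK-driven Renilla luciferase. After 8 h at 37 °C, 5% CO2, cells were seeded at 25,000/well and treated at 1.6, 8, 40, 200, 1000 or 5000 nM, or with DMSO, for 20-22 h in triplicate. Firefly/Renilla luminescence was taken relative to DMSO, and IC50 was found by nonlinear regression.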

MDA-MB-231 [3] = assay: Antiproliferative activity against human MDA-MB-231 cells after 24 hrs by SYBR green dye based fluorescence assay; type: functional, cell-based; conditions: MDA-MB-231, 24 h
Summary of the method: (§1)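 Cells were plated at 500/well in DMEM/10% FBS and allowed to attach for 24 h at 37 °C, 5% CO2. They were then exposed to 1.6 nM–5 µM or DMSO. One plate was harvested every 24 h over 7 days and frozen at -20 °C. DNA was quantified by SYBR Green fluorescence (Ex495/Em535). Triplicate values relative to DMSO went to nonlinear regression for IC50.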

MCF7 [4] = assay: Antiproliferative activity against human MCF7 cells after 24 hrs by SYBR green dye based fluorescence assay; type: functional, cell-based; conditions: MCF7, 24 h; summary of the method: as §1
MDA-MB-231 [5] = assay: Antitumor activity against human MDA-MB-231 cells xenografted in athymic nude mouse assessed as average tumor volume at 20 mg/kg, ip qd administered every consecutive day in presence of doxorubicin at 5 mg/kg/week measured on day 35 relative to control; type: functional
[6] = Metabolic stability in human liver microsomes measured at > 60 mins in presence of NADPH by HPLC analysis; type: ADME, microsome; conditions: 1 h
[7] = Solubility of the compound; type: physicochemical
[8] = Lipophilicity, log D of the compound at pH 3; type: physicochemical; conditions: buffer
[9] = Lipophilicity, log D of the compound at pH 7; type: physicochemical; conditions: buffer
MCF7 [10] = assay: Potentiation of doxorubicin-induced antiproliferative activity against human MCF7 cells at 8 nM after 72 hrs by SYBR green dye based fluorescence assay relative to control; type: functional
Summary of the method: (§2)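 Cells were plated at 2,000/well (DMEM, 10% FBS) and incubated 24 h at 37 °C, 5% CO2. Test compound at 1.6 nM–2 µM was given with or without doxorubicin (MCF-7: 1.6 nM–2 µM; MDA-MB-231: 4 nM–5 µM), or DMSO, for 72 h. DNA was measured by SYBR Green fluorescence (Ex495/Em535). Triplicate values relative to DMSO were used for IC50 and Chou-Talalay combination index analysis.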

MDA-MB-231 [11] = assay: Potentiation of doxorubicin-induced antiproliferative activity against human MDA-MB-231 cells at 8 nM after 72 hrs by SYBR green dye based fluorescence assay relative to control; type: functional; summary of the method: as §2
MCF7 [12] = assay: Synergistic antiproliferative activity against human MCF7 cells assessed as combination index at 8 nM after 72 hrs in presence of doxorubicin by SYBR green dye based fluorescence assay; type: functional; summary of the method: as §2
MDA-MB-231 [13] = assay: Synergistic antiproliferative activity against human MDA-MB-231 cells assessed as combination index at 8 nM after 72 hrs in presence of doxorubicin by SYBR green dye based fluorescence assay; type: functional; summary of the method: as §2
MCF7 [14] = assay: Synergistic antiproliferative activity against human MCF7 cells assessed as combination index at ED75 after 72 hrs in presence of doxorubicin by SYBR green dye based fluorescence assay; type: functional; summary of the method: as §2
MDA-MB-231 [15] = assay: Synergistic antiproliferative activity against human MDA-MB-231 cells assessed as combination index at ED75 after 72 hrs in presence of doxorubicin by SYBR green dye based fluorescence assay; type: functional; summary of the method: as §2
MCF7 [16] = assay: Synergistic antiproliferative activity against human MCF7 cells assessed as combination index at ED90 after 72 hrs in presence of doxorubicin by SYBR green dye based fluorescence assay; type: functional; summary of the method: as §2
MDA-MB-231 [17] = assay: Synergistic antiproliferative activity against human MDA-MB-231 cells assessed as combination index at ED90 after 72 hrs in presence of doxorubicin by SYBR green dye based fluorescence assay; type: functional; summary of the method: as §2
[18] = molecular target: Voltage-gated inwardly rectifying potassium channel KCNH2 (Homo sapiens, UniProt Q12809); assay: Inhibition of human ERG up to 50 uM
Sequence of Voltage-gated inwardly rectifying potassium channel KCNH2 (Q12809 whole entry): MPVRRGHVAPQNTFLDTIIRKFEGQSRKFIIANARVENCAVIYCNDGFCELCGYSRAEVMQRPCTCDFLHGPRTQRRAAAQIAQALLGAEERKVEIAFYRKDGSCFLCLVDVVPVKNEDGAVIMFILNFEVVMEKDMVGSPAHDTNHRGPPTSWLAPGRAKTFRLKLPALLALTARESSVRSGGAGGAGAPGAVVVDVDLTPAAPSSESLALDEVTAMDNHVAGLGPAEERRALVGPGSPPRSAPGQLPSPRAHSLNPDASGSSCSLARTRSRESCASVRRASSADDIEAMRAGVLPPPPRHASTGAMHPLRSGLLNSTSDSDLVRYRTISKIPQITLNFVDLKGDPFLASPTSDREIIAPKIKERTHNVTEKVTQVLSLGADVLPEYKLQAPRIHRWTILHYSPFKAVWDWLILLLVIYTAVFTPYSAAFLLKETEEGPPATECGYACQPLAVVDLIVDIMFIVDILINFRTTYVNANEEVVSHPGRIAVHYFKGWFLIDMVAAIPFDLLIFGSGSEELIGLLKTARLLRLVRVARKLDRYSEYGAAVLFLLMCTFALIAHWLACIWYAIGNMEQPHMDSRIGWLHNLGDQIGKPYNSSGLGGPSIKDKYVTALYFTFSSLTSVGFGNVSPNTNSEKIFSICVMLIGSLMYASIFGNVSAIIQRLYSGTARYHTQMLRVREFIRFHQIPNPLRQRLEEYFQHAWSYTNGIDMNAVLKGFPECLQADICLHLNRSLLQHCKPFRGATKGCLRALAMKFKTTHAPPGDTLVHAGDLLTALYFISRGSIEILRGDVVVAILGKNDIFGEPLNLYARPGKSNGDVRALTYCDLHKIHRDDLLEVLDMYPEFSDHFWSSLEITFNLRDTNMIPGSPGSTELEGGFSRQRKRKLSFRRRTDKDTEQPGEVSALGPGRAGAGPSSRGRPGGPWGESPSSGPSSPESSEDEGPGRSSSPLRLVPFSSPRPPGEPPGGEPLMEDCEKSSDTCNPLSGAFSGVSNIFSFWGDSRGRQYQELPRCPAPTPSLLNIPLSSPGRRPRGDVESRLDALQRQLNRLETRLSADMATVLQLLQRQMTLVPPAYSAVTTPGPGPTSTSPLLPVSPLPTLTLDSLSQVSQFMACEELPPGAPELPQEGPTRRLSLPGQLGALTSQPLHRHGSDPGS

[19] = Metabolic stability in rat liver microsomes measured at > 60 mins in presence of NADPH by HPLC analysis; type: ADME, microsome; conditions: 1 h
[20] = Inhibition of human CYP450 at 50 uM; type: ADME
[21] = Oral bioavailability in rat; type: ADME, organism-based; conditions: in vivo
MDA-MB-231 [22] = assay: Antitumor activity against human MDA-MB-231 cells xenografted in athymic nude mouse assessed as decrease in tumor volume at 20 mg/kg, ip qd administered for 16 consecutive days relative to control; type: functional; set-up: scale not given: the % may be the effect or the level left
MDA-MB-231 [23] = assay: Antitumor activity against human MDA-MB-231 cells xenografted in athymic nude mouse assessed as decrease in tumor volume at 20 mg/kg, ip qd administered for 16 consecutive days in presence of doxorubicin at 5 mg/kg/week relative to control; type: functional; set-up: scale not given: the % may be the effect or the level left
MDA-MB-231 [24] = assay: Antitumor activity against human MDA-MB-231 cells xenografted in athymic nude mouse assessed as average tumor volume at 20 mg/kg, ip qd administered every consecutive day in presence of doxorubicin at 5 mg/kg/week measured on day 51 (reference value: 653 +/- 192 mm3); type: functional
[25] = Drug uptake in serum of athymic nude mouse xenografted with human MDA-MB-231 cells at 20 mg/kg, ip qd administered for 16 consecutive days by HPLC/MS analysis; type: ADME, organism-based; conditions: read-out: Drug uptake
Summary of the method: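 In the MDA-MB-231 xenografted nu/nu mice given 20 mg/kg/day i.p. for 16 days, serum drug concentration was measured by HPLC at the end of the study and confirmed by LCMS.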

Mus musculus [26] = assay: Upregulation of p53 protein expression level in tumors of athymic nude mouse xenografted with human MDA-MB-231 cells at 20 mg/kg, ip qd administered every consecutive day in presence of doxorubicin at 5 mg/kg/week measured on day 51 by Western blot analysis relative to control; type: functional
Summary of the method: (§3)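 MDA-MB-231 xenograft tumors were excised from nu/nu mice at study termination (day 51), after 16 days of i.p. treatment started on day 35. p53, phospho-Ser15-p53 and PARP cleavage were quantified by Western blot and compared with vehicle-treated animals.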

Mus musculus [27] = assay: Upregulation of phospho Ser15-53 protein expression level in tumors of athymic nude mouse xenografted with human MDA-MB-231 cells at 20 mg/kg, ip qd administered every consecutive day in presence of doxorubicin at 5 mg/kg/week measured on day 51 by Western blot analysis relative to control; type: functional; summary of the method: as §3
Mus musculus [28] = assay: Upregulation of PARP cleavage expression level in tumors of athymic nude mouse xenografted with human MDA-MB-231 cells at 20 mg/kg, ip qd administered every consecutive day in presence of doxorubicin at 5 mg/kg/week measured on day 51 by Western blot analysis relative to control; type: functional; summary of the method: as §3
MDA-MB-231 [29] = assay: Synergistic antitumor activity against human MDA-MB-231 cells xenografted in athymic nude mouse assessed as reduction in tumor weight at 20 mg/kg, ip qd administered every consecutive day in presence of doxorubicin at 5 mg/kg/week measured on day 51; type: functional; set-up: scale not given: the % may be the effect or the level left

CC(C)(C)c1ccc2c(c1)CCCN2S(=O)(=O)c1ccc(N2CCCC2=O)cc1
pEC50 (MCF7 [1]): 6.51
pIC50 [2]: 6.18
pIC50 (MDA-MB-231 [3]): 6.22
pIC50 (MCF7 [4]): 6.50

O=C1CCCN1c1ccc(S(=O)(=O)N2CCN(CCO)c3ccccc32)cc1
pIC50 [2]: < 5.30

CN1CCN(S(=O)(=O)c2ccc(N3CCCC3=O)cc2)c2ccccc21
Activity (MDA-MB-231 [5]): 154 mm3
pEC50 (MCF7 [1]): 7.89
Stability [6]: Stable
pIC50 [2]: 7.96
pIC50 (MDA-MB-231 [3]): 7.89
pIC50 (MCF7 [4]): 8.00
solubility [7]: 28.2 µM (≈ 10.5 µg/mL)
logD [8]: 1.9
logD [9]: 1.9
fold change (FC) (MCF7 [10]): 2 - 3
fold change (FC) (MDA-MB-231 [11]): 2 - 3
CI (MCF7 [12]): <1
CI (MDA-MB-231 [13]): <1
CI (MCF7 [14]): 0.75
CI (MDA-MB-231 [15]): 0.68
CI (MCF7 [16]): 0.97
CI (MDA-MB-231 [17]): 0.72
inhibition (INH) [18]: Not Active
Stability [19]: Stable
inhibition (INH) [20]: Not Active
bioavailability [21]: 15 to 20%
Activity (MDA-MB-231 [22]): 91.5%
Activity (MDA-MB-231 [23]): 93.7 - 96.2%
Activity (MDA-MB-231 [24]): 24.7 mm3
concentration at 16 days [25]: 200 ng/mL
fold change (FC) (Mus musculus [26]): 1.5
fold change (FC) (Mus musculus [27]): 3
fold change (FC) (Mus musculus [28]): 30
Activity (MDA-MB-231 [29]): 93.7%

O=C1CCCN1c1ccc(S(=O)(=O)N2CCCCC2)cc1
pIC50 [2]: < 5.30

O=S(=O)(c1ccc(-n2cccn2)cc1)N1CCCc2ccccc21
pIC50 [2]: 5.78

CC(=O)N(C)c1ccc(S(=O)(=O)N2CCCc3ccccc32)cc1
pIC50 [2]: < 5.30

O=C1CCCN1c1ccc(S(=O)(=O)N2CCc3ccccc3C2)cc1
pIC50 [2]: 6.20

O=C1CCCN1c1ccc(S(=O)(=O)Nc2cccc3ccccc23)cc1
pIC50 [2]: < 5.30

Cc1ccc2c(c1)CCCN2S(=O)(=O)c1ccc(N2CCCC2=O)cc1
pEC50 (MCF7 [1]): 7.21
pIC50 [2]: 8.15
pIC50 (MDA-MB-231 [3]): 7.77
pIC50 (MCF7 [4]): 7.82

O=S(=O)(c1ccc(N2CCCC2)cc1)N1CCCc2ccccc21
pIC50 [2]: 7.70
solubility [7]: < 0.5 µM
logD [8]: 3.6
logD [9]: 3.7

CCCN(c1ccccc1)S(=O)(=O)c1ccc(N2CCCC2=O)cc1
pEC50 (MCF7 [1]): < 5.30
pIC50 [2]: < 5.30
pIC50 (MDA-MB-231 [3]): < 5.30
pIC50 (MCF7 [4]): < 5.30

O=C1CCCN1c1ccc(S(=O)(=O)N2CCOc3ccccc32)cc1
pIC50 [2]: 8.00
solubility [7]: 26.6 µM (≈ 9.53 µg/mL)
logD [8]: 1.7
logD [9]: 1.7

O=C1CCCN1c1ccc(S(=O)(=O)N2CCCc3cc(Cl)ccc32)cc1
pIC50 [2]: 7.89
solubility [7]: 2.9 µM (≈ 1.13 µg/mL)
logD [8]: 3.1
logD [9]: 3.1

O=C1CCCN1c1ccc(S(=O)(=O)N2CCCC3CCCCC32)cc1 (centres undefined)
pIC50 [2]: < 5.30

O=S(=O)(c1ccc(-n2cncn2)cc1)N1CCCc2ccccc21
pEC50 (MCF7 [1]): < 5.30
pIC50 [2]: < 5.30
pIC50 (MDA-MB-231 [3]): < 5.30
pIC50 (MCF7 [4]): < 5.30
